Assay results reported in ChEMBL document CHEMBL5390324, “Synthesis of 9-Cinnamyl-9H-purine Derivatives as Novel TLR4/MyD88/NF-κB Pathway Inhibitors for Anti-inflammatory Effects” (ACS Med Chem Lett, 2023).
Active and inactive are the calls of the source. The rule behind the calls is not given here.

Test system: RAW264.7
Test: Antiinflammatory activity in mouse RAW264.7 cells assessed as inhibition of LPS-stimulated nitric oxide production at 20 uM preincubated for 2 hrs followed by LPS stimulation for 24 hrs by Griess reagent based assay relative to control
Format: functional
Conditions: time 26 hrs
Summary of the method: (§1)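 RAW264.7 cells pretreated 2 h with compound, then LPS (500 ng/mL) 24 h. Nitrite in culture supernatant measured with Griess reagent (1% sulfanilamide in 5% H3PO4, 0.1% N-(1-naphthyl)ethylenediamine dihydrochloride). Inhibition % as mean ± SEM of triplicates; negative values denote enhancement of NO.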

Point of comparison: Cc1ccc(/C=C/Cn2cnc3c(N)ncnc32)cc1, inhibition at 20 µM -7.73%. Against it:
- CNc1ncnc2c1ncn2C/C=C/c1ccc(F)cc1 — higher, 2.9%
- CNc1nc(Cl)nc2c1ncn2C/C=C/c1ccc(F)cc1 — higher, 36.5%
- CNc1nc(Cl)nc2c1ncn2C/C=C/c1ccccc1 — higher, 34.7%
- ONc1nc(Cl)nc2c1ncn2C/C=C/c1ccc(F)cc1 — higher, 17.6%
- Nc1ncnc2c1ncn2C/C=C/c1ccc(F)cc1 — lower, -19.3%
- CNc1nc(Cl)nc2c1ncn2CC1CC1c1ccc(F)cc1 (centres undefined) — higher, 11.9%
- ONc1nc(Cl)nc2c1ncn2C/C=C/c1ccccc1 — higher, 51.2%
- Cc1ccc(/C=C/Cn2cnc3c(N)nc(Cl)nc32)cc1 — higher, 11.2%
- Nc1ncnc2c1ncn2C/C=C/c1ccccc1 — lower, -13.3%
- Clc1nc(Cl)c2ncn(C/C=C/c3ccccc3)c2n1 — higher, 34.7%
- Nc1nc(Cl)nc2c1ncn2C/C=C/c1ccccc1 — higher, 2.46%
- Fc1ccc(/C=C/Cn2cnc3c(Cl)ncnc32)cc1 — higher, 30.2%

Test system: RAW264.7
Test: Antiinflammatory activity in mouse RAW264.7 cells assessed as inhibition of LPS-stimulated nitric oxide production at 10 uM preincubated for 2 hrs followed by LPS stimulation for 24 hrs by Griess reagent based assay relative to control
Format: functional
Conditions: time 26 hrs
Summary of the method: as §1

Point of comparison: CNc1nc(Cl)nc2c1ncn2C/C=C/c1ccc(F)cc1, inhibition at 10 µM 28.2%. Against it:
- CNc1ncnc2c1ncn2C/C=C/c1ccc(F)cc1 — lower, 0.97%
- CNc1nc(Cl)nc2c1ncn2C/C=C/c1ccccc1 — lower, 26.8%
- ONc1nc(Cl)nc2c1ncn2C/C=C/c1ccc(F)cc1 — lower, 4.59%
- Nc1ncnc2c1ncn2C/C=C/c1ccc(F)cc1 — lower, -17.1%
- CNc1nc(Cl)nc2c1ncn2CC1CC1c1ccc(F)cc1 (centres undefined) — lower, 11.2%
- ONc1nc(Cl)nc2c1ncn2C/C=C/c1ccccc1 — higher, 57.4%
- Cc1ccc(/C=C/Cn2cnc3c(N)nc(Cl)nc32)cc1 — lower, 11.9%
- Nc1ncnc2c1ncn2C/C=C/c1ccccc1 — lower, -3.38%
- Clc1nc(Cl)c2ncn(C/C=C/c3ccccc3)c2n1 — lower, 22.2%
- Cc1ccc(/C=C/Cn2cnc3c(N)ncnc32)cc1 — lower, 0.48%
- Nc1nc(Cl)nc2c1ncn2C/C=C/c1ccccc1 — lower, -5.27%
- Fc1ccc(/C=C/Cn2cnc3c(Cl)ncnc32)cc1 — lower, 11.6%

Test system: RAW264.7
Test: Antiinflammatory activity in mouse RAW264.7 cells assessed as inhibition of LPS-stimulated nitric oxide production preincubated for 2 hrs followed by LPS stimulation for 24 hrs by Griess reagent based assay
Format: functional, cell-based
Conditions: time 26.0 hrs
Summary of the method: as §1

With Nc1ncnc2c1ncn2C/C=C/c1ccc(F)cc1 the inhibition was “inactive”.
In the case of Nc1ncnc2c1ncn2C/C=C/c1ccccc1, the inhibition is reported as “inactive”.
In the case of Cc1ccc(/C=C/Cn2cnc3c(N)ncnc32)cc1, the inhibition is reported as “inactive”.
With Nc1nc(Cl)nc2c1ncn2C/C=C/c1ccccc1 the inhibition was “inactive”.

Test system: RAW264.7
Test: Antiinflammatory activity in mouse RAW264.7 cells assessed as inhibition of nitric oxide production incubated for 2 hrs by Griess reagent based assay
Format: functional, cell-based
Conditions: not given
Summary of the method: as §1

With Nc1ncnc2c1ncn2C/C=C/c1ccc(F)cc1 the inhibition was “inactive”.
In the case of Nc1ncnc2c1ncn2C/C=C/c1ccccc1, the inhibition is reported as “inactive”.
With Cc1ccc(/C=C/Cn2cnc3c(N)ncnc32)cc1 the inhibition was “inactive”.
For Nc1nc(Cl)nc2c1ncn2C/C=C/c1ccccc1, the inhibition was “inactive”.
